The values below come from paper PMC4616004 (International journal for parasitology, 2008).

In general, IC50 refers to the midpoint of a concentration-inhibition curve. In general, kcat refers to the maximal rate divided by the concentration of active sites.

Where two headings read alike, the source gives them in different places.

The test system of series [1] is Pf lipase (Pseudomonas fluorescens lipase). As to the kind of experiment: fluorescent esterase assay. It counts as biochemical. The following applies: pH 6.8, 25 °C, 1 mM MgCl2. In outline:
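Commercial lipase, stored in glycerol-containing buffer at −20 °C, was used at 4.6 nM final. Acetyl, propionyl or butyryl 4-methylumbelliferyl esters were freshly diluted in ice-cold buffer (137 mM NaCl, 2.7 mM KCl). Reactions ran at 25 °C, with fluorescence (Ex 355, Em 444) read every minute and converted via a 4-methylumbelliferone standard curve. No-protein backgrounds were subtracted, and 10-min points were used. Km came from non-linear fits of duplicate/triplicate reactions.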

For series [2], the target named is T1, MBP-CpHDAC3 (recombinant CpHDAC3) (Cryptosporidium parvum, UniProt Q5CPX0).
T1 sequence (Q5CPX0 1-973): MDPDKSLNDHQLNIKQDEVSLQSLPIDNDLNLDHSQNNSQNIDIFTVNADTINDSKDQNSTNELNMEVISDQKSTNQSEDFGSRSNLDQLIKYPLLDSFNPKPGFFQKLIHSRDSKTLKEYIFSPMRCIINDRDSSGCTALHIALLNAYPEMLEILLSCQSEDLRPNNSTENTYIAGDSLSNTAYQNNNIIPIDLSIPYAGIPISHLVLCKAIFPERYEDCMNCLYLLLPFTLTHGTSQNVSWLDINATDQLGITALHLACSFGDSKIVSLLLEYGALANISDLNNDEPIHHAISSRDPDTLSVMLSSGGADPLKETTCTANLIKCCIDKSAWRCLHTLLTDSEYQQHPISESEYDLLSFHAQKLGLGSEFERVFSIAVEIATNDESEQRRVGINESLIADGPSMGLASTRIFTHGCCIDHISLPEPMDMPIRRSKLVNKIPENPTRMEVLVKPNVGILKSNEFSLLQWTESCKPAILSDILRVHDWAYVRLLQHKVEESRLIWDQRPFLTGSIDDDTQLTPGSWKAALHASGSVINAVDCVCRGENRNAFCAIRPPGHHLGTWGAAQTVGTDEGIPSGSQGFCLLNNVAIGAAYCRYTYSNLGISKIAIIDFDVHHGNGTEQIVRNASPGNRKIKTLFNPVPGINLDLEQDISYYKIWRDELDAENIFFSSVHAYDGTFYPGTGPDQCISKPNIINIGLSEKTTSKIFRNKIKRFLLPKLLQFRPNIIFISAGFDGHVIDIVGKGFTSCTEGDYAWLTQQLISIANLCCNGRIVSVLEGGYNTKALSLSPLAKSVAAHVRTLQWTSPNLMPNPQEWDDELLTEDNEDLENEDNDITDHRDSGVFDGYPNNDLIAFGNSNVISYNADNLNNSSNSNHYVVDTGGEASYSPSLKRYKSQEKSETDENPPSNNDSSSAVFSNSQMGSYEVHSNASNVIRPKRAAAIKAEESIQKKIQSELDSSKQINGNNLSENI
As to the kind of experiment: Fluor de Lys fluorogenic deacetylase assay. It counts as biochemical.

The target of series [3] is T1, MBP-CpHDAC3 (recombinant CpHDAC3). As to the kind of experiment: Fluor de Lys fluorogenic deacetylase assay. Type of series: biochemical. To be noted: pH 8.1, 20 °C, 1 mM MgCl2.
Substrate in series [4]: CC(=O)Oc1ccc2c(C)cc(=O)oc2c1
As to the kind of experiment: fluorescent esterase assay. Type of series: biochemical, Cryptosporidium parvum. The following applies: pH 6.8, 25 °C, 1 mM MgCl2.

Substrate in series [5]: CCC(=O)Oc1ccc2c(C)cc(=O)oc2c1
As to the kind of experiment: fluorescent esterase assay. It counts as biochemical, Cryptosporidium parvum. To be noted: pH 6.8, 25 °C, 1 mM MgCl2.

As for `CC(=O)Oc1ccc2c(C)cc(=O)oc2c1` [4-methylumbelliferyl-acetate], the Km in series [1] (read-out: Acetyl esterase / Km) came out at 230 ± 48 µM.

Consider `CCCC(=O)Oc1ccc2c(C)cc(=O)oc2c1` [4-methylumbelliferyl-butyrate], for which the Km in series [1] (read-out: Butyryl esterase / Km) came to 260 ± 30 µM.

As for `CCC(=O)Oc1ccc2c(C)cc(=O)oc2c1` [4-methylumbelliferyl-propionate], the Km in series [1] (read-out: Propionyl esterase / Km) amounted to 710 ± 390 µM.

`Cn1cc(C(=O)Cc2ccccc2)cc1C=CC(=O)NO` [APHA 8]: the IC50 in series [2] is 310 ± 1.2 nM.

For `C=C[C@@H](O)[C@@H]1O[C@H]1/C=C/[C@@H]1O[C@H]1[C@@H](C)O` [Depudecin], the IC50 in series [2] is 86 ± 2.4 nM.

As to `CC(/C=C/C(=O)NO)=C\[C@@H](C)C(=O)c1ccc(N(C)C)cc1` [Trichostatin A], in series [2], the IC50 amounted to 18 ± 1.3 nM.

With `O=C(CCCCCCC(=O)Nc1ccccc1)NO` [Vorinostat], the IC50 in series [2] came out at 89 ± 7.9 nM.

Consider Fluor de Lys substrate, for which the Km in series [3] was found to be 61 ± 3.4 µM.

B1: MBP-CpHDAC3 (recombinant CpHDAC3) (Cryptosporidium parvum Iowa II) (protein)
chain: MDPDKSLNDHQLNIKQDEVSLQSLPIDNDLNLDHSQNNSQNIDIFTVNADTINDSKDQNSTNELNMEVISDQKSTNQSEDFGSRSNLDQLIKYPLLDSFNPKPGFFQKLIHSRDSKTLKEYIFSPMRCIINDRDSSGCTALHIALLNAYPEMLEILLSCQSEDLRPNNSTENTYIAGDSLSNTAYQNNNIIPIDLSIPYAGIPISHLVLCKAIFPERYEDCMNCLYLLLPFTLTHGTSQNVSWLDINATDQLGITALHLACSFGDSKIVSLLLEYGALANISDLNNDEPIHHAISSRDPDTLSVMLSSGGADPLKETTCTANLIKCCIDKSAWRCLHTLLTDSEYQQHPISESEYDLLSFHAQKLGLGSEFERVFSIAVEIATNDESEQRRVGINESLIADGPSMGLASTRIFTHGCCIDHISLPEPMDMPIRRSKLVNKIPENPTRMEVLVKPNVGILKSNEFSLLQWTESCKPAILSDILRVHDWAYVRLLQHKVEESRLIWDQRPFLTGSIDDDTQLTPGSWKAALHASGSVINAVDCVCRGENRNAFCAIRPPGHHLGTWGAAQTVGTDEGIPSGSQGFCLLNNVAIGAAYCRYTYSNLGISKIAIIDFDVHHGNGTEQIVRNASPGNRKIKTLFNPVPGINLDLEQDISYYKIWRDELDAENIFFSSVHAYDGTFYPGTGPDQCISKPNIINIGLSEKTTSKIFRNKIKRFLLPKLLQFRPNIIFISAGFDGHVIDIVGKGFTSCTEGDYAWLTQQLISIANLCCNGRIVSVLEGGYNTKALSLSPLAKSVAAHVRTLQWTSPNLMPNPQEWDDELLTEDNEDLENEDNDITDHRDSGVFDGYPNNDLIAFGNSNVISYNADNLNNSSNSNHYVVDTGGEASYSPSLKRYKSQEKSETDENPPSNNDSSSAVFSNSQMGSYEVHSNASNVIRPKRAAAIKAEESIQKKIQSELDSSKQINGNNLSENI
On to B1, for which the Km in series [4] is listed as 89 ± 18 µM; in series [5], 77 ± 30 µM. The kcat in series [4] was 0.01 ± 0.00089 s⁻¹; in series [5], 0.00058 ± 9.2e-05 s⁻¹.
